Laboratory results: publication PMC10921549 (Journal of Agricultural and Food Chemistry, 2024)

Key:
[1] = target: T1, OR8H1 (Homo sapiens, UniProt Q8NGG4); assay: HEK-293 cell-based cAMP luminescence; conditions: for KFO library screening response of OR8H1 (2σ-threshold): each KFO 300 μmol/L, normalized to OR8H1 response to 30 μmol/L TDN; for agonist validation by concentration–response relation on OR8H1: human OR8H1
T1 sequence (Q8NGG4 1-311): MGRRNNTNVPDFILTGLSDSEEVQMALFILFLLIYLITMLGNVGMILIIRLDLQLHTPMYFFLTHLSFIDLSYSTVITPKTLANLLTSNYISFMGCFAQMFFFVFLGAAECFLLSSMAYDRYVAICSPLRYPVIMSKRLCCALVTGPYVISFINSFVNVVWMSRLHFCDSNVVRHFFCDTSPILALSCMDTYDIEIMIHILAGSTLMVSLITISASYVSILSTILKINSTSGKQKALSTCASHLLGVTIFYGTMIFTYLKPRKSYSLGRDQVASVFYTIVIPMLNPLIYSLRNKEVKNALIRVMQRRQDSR
Procedure, shortened: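 In HEK-293 cells expressing recombinant human OR8H1 with GloSensor cAMP luciferase, each of 180 GC-pure food odorants is applied at 300 μmol/L (n = 1, triplicate). After basal subtraction, mock is subtracted and responses are normalized to the 30 μmol/L reference agonist signal; the hit threshold is 2σ. For concentration–response, EC50 comes from a nonlinear Hill fit (slope ≤2.9, weighted by 0.1/SD). Results are mean ± SD.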

[2] = system: OR2W1; conditions: present study and ref 50; cited from earlier work
[3] = system: ptOR8H1; assay: HEK-293 cAMP luminescence assay, chimp ortholog ptOR8H1; format: cell-based, Pan troglodytes (chimpanzee); conditions: for response of chimp orthologue (concentration–response): ptOR8H1
Procedure, shortened: (§1)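 HEK-293 cells (37 °C, 5% CO2, 100% humidity; high-glucose DMEM, 10% FBS, 2 mM L-glutamine, penicillin/streptomycin) transiently express the OR ortholog with a GloSensor cAMP luciferase, and luminescence is read after odorant application. Basal signal is subtracted, data are normalized to a reference odorant–receptor maximum, and mock is subtracted. EC50 comes from a Hill fit weighted by 0.1/SD, with slope ≤2.9. Results are mean ± SD; surface expression is checked by flow cytometry.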

[4] = cited from earlier work
[5] = system: ecOR8H1; assay: HEK-293 cAMP luminescence assay, horse ortholog ecOR8H1; format: cell-based, Equus caballus (horse)
Procedure, shortened: as §1

[6] = system: 386 human OR types and 380 of their most frequent variants; assay: Screening of TDN against OR library of 766 cDNAs; format: cell-based; conditions: 100 μmol/L TDN, 766 OR cDNAs

Compound: C=CCc1ccc(OC)c(OC)c1 [Compound 2, 1,2-dimethoxy-4-prop-2-enylbenzene]
- EC50 [1]: 114 ± 20.1 µM
- activation of OR2W1 [2]: did not activate

Compound: COc1nccnc1C(C)C [Compound 3, 2-methoxy-3-propan-2-ylpyrazine]
- EC50 [1]: 147 ± 8.64 µM

Compound: CC1=CCC(C(C)(C)S)CC1 (stereo not drawn) [Compound 8, 2-(4-methylcyclohex-3-en-1-yl)propane-2-thiol]
- EC50 [1]: 206 ± 80.8 µM
- response of chimp orthologue (concentration–response) [3]: responded

Compound: CC(=O)OCCc1ccccc1 [2-phenylethyl acetate]
- KFO library screening response of OR8H1 (2σ-threshold) [1]: did not activate OR8H1

Compound: Cc1ccc2c(c1)C=CCC2(C)C [TDN, 1,1,6-trimethyl-1,2-dihydronaphthalene]
- EC50 [1]: 32 ± 6.09 µM
- odor (detection) threshold in Riesling wine ([4]; Riesling wine): 2.3 µg/L
- odor threshold, originally reported [4]: 20 µg/L
- detection threshold ([4]; spiked model wine): 2 µg/L
- response of horse orthologue to TDN [5]: nonresponding
- EC50 ([3]; chimp ptOR8H1 in HEK-293, n = 3): 37.8 ± 29.1 µM
- response of chimp orthologue (concentration–response) [3]: responded
- efficacy lower than at the human receptor ([3]; ptOR8H1 versus human OR8H1): ~7 fold
- receptor activation above 3σ-threshold in OR library screening [6]: exclusively activated a single OR above a 3σ-threshold: OR8H1

Compound: CCCc1ccc(O)c(OC)c1 [Compound 5, 2-methoxy-4-propylphenol]
- odor threshold (OT in water/EtOH (60/40)) ([4]; water/EtOH (60/40)): 1.9 ^b[35] μg/kg

Compound: CC(=O)c1ccc2ccccc2c1 [2-acetylnaphthalene]
- agonist validation by concentration–response relation on OR8H1 [1]: agonist for OR8H1

Compound: C=C(C)c1ccc(C)cc1 [Compound 1, 1-methyl-4-(prop-1-en-2-yl)benzene]
- EC50 [1]: 336 ± 74.9 µM

Compound: CC(C)c1ccc(C=O)cc1 [Compound 7, 4-Propan-2-ylbenzaldehyde]
- EC50 [1]: 92 ± 11.7 µM
- response of chimp orthologue (concentration–response) [3]: responded
- activation of OR2W1 [2]: did not activate

Compound: C=C(C)[C@@H]1CC=C(C)C(=O)C1 [Compound 6, (5R)-2-methyl-5-prop-1-en-2-ylcyclohex-2-en-1-one]
- EC50 [1]: 193 ± 9.52 µM
- KFO library screening response of OR8H1 (2σ-threshold) [1]: false-negative responder
- agonist validation by concentration–response relation on OR8H1 [1]: agonist of OR8H1
